IC50, Ki and inhibition data for 19 molecules are collected here from ChEMBL document CHEMBL3399968, “Diarylsulfonamides and their bioisosteres as dual inhibitors of alkaline phosphatase and carbonic anhydrase: Structure activity relationship and molecular modelling studies” (Bioorg Med Chem, 2015).

The target in one assay is Carbonic anhydrase 2 (Bos taurus, UniProt P00921). The assay can be described thus: Inhibition of bovine carbonic anhydrase 2 assessed as hydrolysis of p-nitrophenyl acetate after 30 mins by spectrophotometric method.
Assay [1] deals with T1, Alkaline phosphatase, tissue-nonspecific isozyme (Bos taurus, UniProt P09487).
T1 sequence (P09487 whole entry): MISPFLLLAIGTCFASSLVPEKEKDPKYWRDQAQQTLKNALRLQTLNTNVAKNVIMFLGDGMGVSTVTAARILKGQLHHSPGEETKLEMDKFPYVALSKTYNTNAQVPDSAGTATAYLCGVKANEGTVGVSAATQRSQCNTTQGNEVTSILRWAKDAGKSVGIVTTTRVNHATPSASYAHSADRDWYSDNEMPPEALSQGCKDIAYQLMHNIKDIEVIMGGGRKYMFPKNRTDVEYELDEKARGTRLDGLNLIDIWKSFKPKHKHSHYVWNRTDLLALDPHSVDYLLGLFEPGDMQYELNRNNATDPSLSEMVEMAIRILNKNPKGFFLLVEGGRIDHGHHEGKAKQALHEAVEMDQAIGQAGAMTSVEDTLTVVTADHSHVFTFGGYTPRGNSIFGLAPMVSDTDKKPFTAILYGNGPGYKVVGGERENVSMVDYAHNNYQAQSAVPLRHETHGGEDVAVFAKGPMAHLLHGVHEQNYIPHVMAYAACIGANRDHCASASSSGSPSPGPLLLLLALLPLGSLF
The assay can be described thus: Inhibition of bovine kidney non-specific alkaline phosphatase using CDP-star chemiluminescent substrate assessed as change in luminescence by spectrophotometric method.

Assay [2] concerns the target Intestinal-type alkaline phosphatase (Bos taurus, UniProt P19111). Briefly: Inhibition of calf intestinal alkaline phosphatase using CDP-star chemiluminescent substrate assessed as change in luminescence by spectrophotometric method.
Assay [3] has as its target T2, Alkaline phosphatase, tissue-nonspecific isozyme (Bos taurus) (UniProt P09487).
T2 sequence (whole entry): T1 sequence (P09487 whole entry)
Briefly: Inhibition of bovine kidney non-specific alkaline phosphatase using CDP-star chemiluminescent substrate assessed as change in luminescence at 0.2 mM by spectrophotometric method. A digest of the protocol:
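Buffer: 8 M DEA pH 9.8, 2.5 mM MgCl2, 0.05 mM ZnCl2. Compound 0.2 mM, final DMSO 1% (v/v), with TNAP (1:800 dilution, 0.8 units/mL); pre-incubated 3–5 min at 37 °C, luminescence pre-read; CDP-star added to 110 µM final; 15 min at 37 °C, after-read. Percent inhibition vs uninhibited control; levamisole 2 mM per well as positive control.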

For assay [4], the target named is Carbonic anhydrase 2 (Bos taurus) (UniProt P00921). The assay can be described thus: Inhibition of bovine carbonic anhydrase 2 assessed as hydrolysis of p-nitrophenyl acetate at 0.5 mM after 30 mins by spectrophotometric method. The essentials: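 Bovine CA (50 U/well) in 50 mM Tris-sulfate pH 7.6 with 0.1 mM ZnCl2; compound at 0.5 mM in 1% DMSO; pre-incubated 10 min at 25 °C, pre-read at 348 nm; p-nitrophenyl acetate added to 0.6 mM final; 30 min at 25 °C, read at 348 nm.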
Sequence of Carbonic anhydrase 2 (Bos taurus) (P00921 2-260 limits assumed): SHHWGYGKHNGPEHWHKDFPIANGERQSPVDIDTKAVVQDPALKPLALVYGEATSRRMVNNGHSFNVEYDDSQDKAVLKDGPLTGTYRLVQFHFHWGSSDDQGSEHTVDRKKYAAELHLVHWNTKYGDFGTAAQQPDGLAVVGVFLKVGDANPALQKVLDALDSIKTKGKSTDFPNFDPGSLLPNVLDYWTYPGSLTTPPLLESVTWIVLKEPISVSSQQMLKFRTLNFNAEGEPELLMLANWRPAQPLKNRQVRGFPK

Sequence of Intestinal-type alkaline phosphatase (P19111 whole entry): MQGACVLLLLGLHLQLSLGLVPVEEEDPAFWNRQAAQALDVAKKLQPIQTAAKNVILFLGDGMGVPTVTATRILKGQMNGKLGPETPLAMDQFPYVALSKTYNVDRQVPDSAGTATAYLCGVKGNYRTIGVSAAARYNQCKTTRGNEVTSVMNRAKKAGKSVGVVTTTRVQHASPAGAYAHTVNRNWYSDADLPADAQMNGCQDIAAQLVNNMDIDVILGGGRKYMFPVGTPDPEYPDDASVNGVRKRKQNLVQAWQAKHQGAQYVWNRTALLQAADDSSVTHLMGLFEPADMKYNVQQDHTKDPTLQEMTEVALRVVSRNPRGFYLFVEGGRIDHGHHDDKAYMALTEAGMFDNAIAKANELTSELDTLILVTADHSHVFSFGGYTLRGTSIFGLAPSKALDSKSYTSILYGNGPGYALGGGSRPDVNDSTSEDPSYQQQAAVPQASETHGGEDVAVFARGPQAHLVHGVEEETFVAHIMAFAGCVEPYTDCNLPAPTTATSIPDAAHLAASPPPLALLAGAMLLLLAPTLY
Sequence of Carbonic anhydrase 2 (P00921 whole entry): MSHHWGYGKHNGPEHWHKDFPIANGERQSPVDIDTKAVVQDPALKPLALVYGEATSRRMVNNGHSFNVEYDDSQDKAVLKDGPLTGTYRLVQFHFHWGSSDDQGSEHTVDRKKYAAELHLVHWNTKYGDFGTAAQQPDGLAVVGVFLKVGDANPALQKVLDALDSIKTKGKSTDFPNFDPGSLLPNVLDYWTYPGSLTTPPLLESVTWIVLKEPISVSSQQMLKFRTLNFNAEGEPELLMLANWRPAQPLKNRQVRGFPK

Take `Cc1ccc(S(=O)(=O)NCCc2ccc(S(N)(=O)=O)cc2)cc1`: the IC50 at Carbonic anhydrase 2 (read-out: IC50) was 0.241 µM; in assay [1] it was 41.2 µM; in assay [2], 2.96 µM. In assay [1], the Ki turned out to be 17.6 µM.

In the case of `NS(=O)(=O)c1ccc(CNC(=O)c2ccc(F)cc2)cc1`, the IC50 on Carbonic anhydrase 2 (read-out: IC50) stood at 0.821 µM; in assay [1], 0.613 µM; in assay [2], 1.18 µM. Also, the Ki in assay [1] is 0.299 µM.

Turning to `Cc1ccc(S(=O)(=O)Nc2ccc(S(N)(=O)=O)cc2)cc1`, the results for the IC50 (on Carbonic anhydrase 2 (read-out: IC50); in assay [1]; in assay [2]) were 0.057 µM, 222 µM and 14.5 µM, respectively. The Ki in assay [1] was found to be 91.9 µM.

For the molecule `Cc1ccc(S(=O)(=O)Nc2ccccc2)cc1`, in assay [1], the IC50 came out at 0.18 µM and the Ki worked out at 0.07 µM. Also, the IC50 in assay [2] was determined as 9.15 µM.

Regarding `NS(=O)(=O)c1ccc(CCNS(=O)(=O)c2ccc(F)cc2)cc1`, the IC50 on Carbonic anhydrase 2 (read-out: IC50) was determined as 0.035 µM; in assay [2], 11.7 µM. Further, the inhibition in assay [3] was 44.1%.

With `CCOc1ccc(NS(=O)(=O)c2ccc(F)cc2)cc1`, the IC50 result on Carbonic anhydrase 2 was “Not Active”; in assay [2], 0.72 µM. For the same molecule, the inhibition in assay [3] amounted to 39.5%.

For the molecule `NS(=O)(=O)c1ccc(NC(=O)c2ccccc2)cc1`, in assay [1], the IC50 turned out to be 70.1 µM and the Ki worked out at 16.6 µM. Besides, the IC50 in assay [2] came out at 3.05 µM. In addition, in assay [4], the inhibition amounted to 48.4%.

Regarding `NS(=O)(=O)c1cccc(NS(=O)(=O)c2ccc(F)cc2)c1`, the IC50 is 0.1 µM at Carbonic anhydrase 2 (read-out: IC50), 0.15 µM in assay [1] and 1.27 µM in assay [2]. The Ki in assay [1] turned out to be 0.06 µM.

Take `NS(=O)(=O)c1ccc(NC(=O)c2ccc(F)cc2)cc1`: the half-maximal inhibitory concentration (IC50) worked out at 58.6 µM in assay [1] and 5.91 µM in assay [2]. In assay [1], the Ki stood at 25.1 µM. The inhibition in assay [4] was 47.3%.

Regarding `NS(=O)(=O)c1ccc(CCNC(=O)c2ccc(F)cc2)cc1`, the figures for the IC50 (at Carbonic anhydrase 2 (read-out: IC50); in assay [1]; in assay [2]) were 0.656 µM, 22.5 µM and 6.73 µM, respectively. The Ki in assay [1] turned out to be 4.51 µM.

As for `CCOc1ccc(NS(=O)(=O)c2ccc(C)cc2)cc1`, the figures for the IC50 entry (at Carbonic anhydrase 2; in assay [1]; in assay [2]) were “Not Active”, 0.31 µM and 30.1 µM, respectively. The Ki in assay [1] is 0.128 µM.

`NS(=O)(=O)c1ccc(NS(=O)(=O)c2ccc(F)cc2)cc1`: the IC50 on Carbonic anhydrase 2 (read-out: IC50) is 0.1 µM; in assay [1], 3.26 µM; in assay [2], 1.13 µM. In addition, in assay [1], the Ki turned out to be 1.39 µM.

In the case of `NS(=O)(=O)c1ccc(CNC(=O)c2ccccc2)cc1`, the IC50 worked out at 0.691 µM on Carbonic anhydrase 2 (read-out: IC50), 2.87 µM in assay [1] and 4.45 µM in assay [2]. The Ki in assay [1] amounted to 0.918 µM.

As to `c1ccc([C@H]2CN3CCSC3=N2)cc1` [LEVAMISOLE], the Ki in assay [1] turned out to be 1.81 µM.

Regarding `NS(=O)(=O)c1cccc(NC(=O)c2ccc(F)cc2)c1`, the values for the IC50 in assay [1] and in assay [2] were 55.6 µM and 9.75 µM, respectively. Also, the Ki in assay [1] was determined as 16.2 µM. Also, in assay [4], the inhibition came to 36.4%.

In the case of `NS(=O)(=O)c1ccc(CNS(=O)(=O)c2ccc(F)cc2)cc1`, the IC50 on Carbonic anhydrase 2 (read-out: IC50) was found to be 0.215 µM; in assay [1], 2.94 µM; in assay [2] it was 1.35 µM. Further, the Ki in assay [1] came out at 1.25 µM.

As for `Cc1ccc(S(=O)(=O)Nc2cccc(S(N)(=O)=O)c2)cc1`, the figures for the IC50 (at Carbonic anhydrase 2 (read-out: IC50); in assay [1]; in assay [2]) were 0.152 µM, 2.24 µM and 8.27 µM, respectively. Also, the Ki in assay [1] came to 0.95 µM.

Consider `Cc1ccc(S(=O)(=O)NCc2ccc(S(N)(=O)=O)cc2)cc1`, for which the IC50 at Carbonic anhydrase 2 (read-out: IC50) came to 0.134 µM; in assay [1] it was 0.115 µM; in assay [2], 0.14 µM. In addition, the Ki in assay [1] stood at 0.05 µM.

On to `NS(=O)(=O)c1ccc(CCNC(=O)c2ccccc2)cc1`, for which the IC50 at Carbonic anhydrase 2 (read-out: IC50) turned out to be 0.544 µM; in assay [1] it was 10.3 µM; in assay [2], 0.429 µM. Further, in assay [1], the Ki turned out to be 3.96 µM.

For orientation: IC50 means the concentration needed to halve the response being measured. Broadly, the Ki is the equilibrium dissociation constant of an inhibitor or competing ligand from its target. The term inhibition denotes the share of the control response that was lost under treatment.
